Experimental data: ChEMBL document CHEMBL2440113, “Synthesis, radiofluorination, and in vivo evaluation of novel fluorinated and iodinated radiotracers for PET imaging and targeted radionuclide therapy of melanoma” (J Med Chem, 2013)

How the values were obtained:
Mus musculus [1] = experiment: Biodistribution in tumor of C57BL/6J mouse harboring mouse B16-Bl6 cells at 8 to 12 MBq, iv after 1 hr by PET analysis; type: ADME, organism-based, Neoplasm; conditions: in vivo
Procedure, shortened: (§1)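 Static whole-body PET at 1 h after tail-vein injection of [18F]tracer (9-12 MBq/0.15 mL) in C57BL/6J mice carrying subcutaneous B16Bl6 shoulder tumours (3x10⁵ cells), imaged day 10 or 14. Mice under ketamine/xylazine ip. 25 min acquisition, OSEM reconstruction. ROI % ID/g = counts/g/min ÷ injected dose; ratios = tumour % ID/g ÷ organ % ID/g. n=2-8; mean ± SD.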

Mus musculus [2] = experiment: Biodistribution in tumor of C57BL/6J mouse harboring mouse B16-Bl6 cells at 9 to 12 MBq, iv after 3 hrs by PET analysis; type: ADME, organism-based, Neoplasm; conditions: in vivo
Procedure, shortened: (§2)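 Ex vivo biodistribution. C57BL/6J mice bearing subcutaneous B16Bl6 tumours (3x10⁵ cells, shoulder), day 10 or 14, received [18F]tracer iv (9-12 MBq). They were killed by CO₂ at 1, 2 or 3 h. Tumours and organs were excised, weighed and gamma-counted. Results are decay-corrected % ID/g; ratios are tumour over tissue. n=3-6 per group; mean ± SD.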

[3] = Ratio of drug level in tumor to blood in C57BL/6J mouse harboring mouse B16-Bl6 cells at 9 to 12 MBq, iv after 3 hrs by PET analysis; type: ADME, organism-based; procedure, shortened: as §2
Liver [4] = experiment: Biodistribution in liver of C57BL/6J mouse harboring mouse B16-Bl6 cells at 9 to 12 MBq, iv after 2 hrs by PET analysis; type: ADME, organism-based; conditions: in vivo
Procedure, shortened: (§3)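 Ex vivo dissection in B16Bl6-bearing C57BL/6J mice (3x10⁵ cells s.c. right shoulder), done at day 10 or 14 after implantation. The ¹⁸F tracer was given i.v. at 9-12 MBq. Mice were killed by CO₂ at 1, 2 or 3 h. Tumor, organs and tissues were excised, weighed and gamma-counted, then decay-corrected and expressed as %ID/g. n=3-6 per group; mean ± SD.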

Mus musculus [5] = experiment: Biodistribution in tumor of C57BL/6J mouse harboring mouse B16-Bl6 cells at 9 to 12 MBq, iv after 2 hrs by PET analysis; type: ADME, organism-based, Neoplasm; conditions: in vivo; procedure, shortened: as §2
Mus musculus [6] = experiment: Ratio of drug level in tumor to muscle in C57BL/6J mouse harboring mouse B16-Bl6 cells at 9 to 12 MBq, iv after 3 hrs by PET analysis; conditions: in vivo
Zone of skin [7] = experiment: Biodistribution in skin of C57BL/6J mouse harboring mouse B16-Bl6 cells at 9 to 12 MBq, iv after 3 hrs by PET analysis; type: ADME, organism-based; conditions: in vivo; procedure, shortened: as §3
Zone of skin [8] = experiment: Biodistribution in skin of C57BL/6J mouse harboring mouse B16-Bl6 cells at 9 to 12 MBq, iv after 2 hrs by PET analysis; type: ADME, organism-based; conditions: in vivo; procedure, shortened: as §3
Liver [9] = experiment: Biodistribution in liver of C57BL/6J mouse harboring mouse B16-Bl6 cells at 9 to 12 MBq, iv after 1 hr by PET analysis; type: ADME, organism-based; conditions: in vivo; procedure, shortened: as §3
Spleen = experiment: Biodistribution in spleen of C57BL/6J mouse harboring mouse B16-Bl6 cells at 9 to 12 MBq, iv after 1 hr by PET analysis; type: ADME, organism-based; conditions: in vivo; procedure, shortened: as §3
Brain [10] = experiment: Biodistribution in brain of C57BL/6J mouse harboring mouse B16-Bl6 cells at 9 to 12 MBq, iv after 2 hrs by PET analysis; type: ADME, organism-based; conditions: in vivo; procedure, shortened: as §3
Stomach [11] = experiment: Biodistribution in stomach of C57BL/6J mouse harboring mouse B16-Bl6 cells at 9 to 12 MBq, iv after 3 hrs by PET analysis; type: ADME, organism-based; conditions: in vivo; procedure, shortened: as §2
Mus musculus [12] = experiment: Biodistribution in tumor of C57BL/6J mouse harboring mouse B16-Bl6 cells at 9 to 12 MBq, iv after 1 hr by PET analysis; type: ADME, organism-based, Neoplasm; conditions: in vivo; procedure, shortened: as §2
Mus musculus [13] = experiment: Ratio of drug level in tumor to muscle in C57BL/6J mouse harboring mouse B16-Bl6 cells at 9 to 12 MBq, iv after 2 hrs by PET analysis; conditions: in vivo
Stomach [14] = experiment: Biodistribution in stomach of C57BL/6J mouse harboring mouse B16-Bl6 cells at 9 to 12 MBq, iv after 2 hrs by PET analysis; type: ADME, organism-based; conditions: in vivo; procedure, shortened: as §3
Mus musculus [15] = experiment: Biodistribution in eyes of C57BL/6J mouse harboring mouse B16-Bl6 cells at 9 to 12 MBq, iv after 1 hr by PET analysis; type: ADME, organism-based, Eye; conditions: in vivo; procedure, shortened: as §3
Mus musculus [16] = experiment: Biodistribution in cecum of C57BL/6J mouse harboring mouse B16-Bl6 cells at 9 to 12 MBq, iv after 1 hr by PET analysis; type: ADME, organism-based, Caecum; conditions: in vivo; procedure, shortened: as §3
Mus musculus [17] = experiment: Biodistribution in small intestine of C57BL/6J mouse harboring mouse B16-Bl6 cells at 9 to 12 MBq, iv after 1 hr by PET analysis; type: ADME, organism-based; conditions: in vivo; procedure, shortened: as §3
Muscle tissue [18] = experiment: Biodistribution in muscle of C57BL/6J mouse harboring mouse B16-Bl6 cells at 9 to 12 MBq, iv after 3 hrs by PET analysis; type: ADME, organism-based; conditions: in vivo; procedure, shortened: as §3
Brain [19] = experiment: Biodistribution in brain of C57BL/6J mouse harboring mouse B16-Bl6 cells at 9 to 12 MBq, iv after 1 hr by PET analysis; type: ADME, organism-based; conditions: in vivo; procedure, shortened: as §3
Mus musculus [20] = experiment: Biodistribution in eye of C57BL/6J mouse harboring mouse B16-Bl6 cells at 8 to 12 MBq, iv after 1 hr by PET analysis; type: ADME, organism-based; conditions: in vivo
Procedure, shortened: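 C57BL/6J mice were inoculated s.c. on the right shoulder with 3x10⁵ B16Bl6 cells in PBS under isoflurane, and imaged at day 10 or 14 (tumor volume 431.8 ± 154.3 mm³). The ¹⁸F tracer was given i.v. via tail vein, 8-12 MBq (methods: 9-12 MBq/0.15 mL). Under ketamine/xylazine i.p., a 25-min whole-body static PET scan ran at 1 h. ROI %ID/g = counts/g/min ÷ injected dose. n=2-8; mean ± SD.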

Muscle tissue [21] = experiment: Biodistribution in muscle of C57BL/6J mouse harboring mouse B16-Bl6 cells at 9 to 12 MBq, iv after 1 hr by PET analysis; type: ADME, organism-based; conditions: in vivo; procedure, shortened: as §3
[22] = Ratio of drug level in tumor to bone in C57BL/6J mouse harboring mouse B16-Bl6 cells at 8 to 12 MBq, iv after 1 hr by PET analysis; type: ADME, organism-based; conditions: in vivo; procedure, shortened: as §1
[23] = Octanol-water partition coefficient, log D of the compound at pH 7.4; type: physicochemical
Procedure, shortened: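 About 74 kBq radiotracer was shaken in PBS pH 7.4 / octanol (1:1 mL), vortexed 1 min three times at room temperature, then centrifuged (3,000 rpm, 5 min). Both phases were gamma-counted. Three independent experiments in duplicate.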

Heart = experiment: Biodistribution in heart of C57BL/6J mouse harboring mouse B16-Bl6 cells at 9 to 12 MBq, iv after 1 hr by PET analysis; type: ADME, organism-based; conditions: in vivo; procedure, shortened: as §3
Brain [24] = experiment: Biodistribution in brain of C57BL/6J mouse harboring mouse B16-Bl6 cells at 9 to 12 MBq, iv after 3 hrs by PET analysis; type: ADME, organism-based; conditions: in vivo; procedure, shortened: as §3
Zone of skin [25] = experiment: Biodistribution in skin of C57BL/6J mouse harboring mouse B16-Bl6 cells at 9 to 12 MBq, iv after 1 hr by PET analysis; type: ADME, organism-based; conditions: in vivo; procedure, shortened: as §3

| Drug uptake (Mus musculus [1]) [% ID/g] | Drug uptake (Mus musculus [2]) [% ID/g] | Kp at 3 h [3] | Drug uptake (Liver [4]) [% ID/g] | Drug uptake (Mus musculus [5]) [% ID/g] | Ratio (Mus musculus [6]) | Drug uptake (Zone of skin [7]) [% ID/g] | Drug uptake (Zone of skin [8]) [% ID/g] | Drug uptake (Liver [9]) [% ID/g] | Drug uptake (Spleen) [% ID/g] | Drug uptake (Brain [10]) [% ID/g] | Drug uptake (Stomach [11]) [% ID/g] | Drug uptake (Mus musculus [12]) [% ID/g] | Ratio (Mus musculus [13]) | Drug uptake (Stomach [14]) [% ID/g] | Drug uptake (Mus musculus [15]) [% ID/g] | Drug uptake (Mus musculus [16]) [% ID/g] | Drug uptake (Mus musculus [17]) [% ID/g] | Drug uptake (Muscle tissue [18]) [% ID/g] | Drug uptake (Brain [19]) [% ID/g] | SMILES | further results |
| --- | --- | --- | --- | --- | --- | --- | --- | --- | --- | --- | --- | --- | --- | --- | --- | --- | --- | --- | --- | --- | --- |
| 14.33 | 11.55 | 14.4 | 1.88 | 13.07 | 14.46 | 1.05 | 1.51 | 2.56 | 3.72 | 1.39 | 2.81 | 14.05 | 14.46 | 2.48 | 18.36 | 7.27 | 7.58 | 0.81 | 1.82 | CCN(CCNC(=O)c1cnc2cc(I)ccc2n1)CCOCCOCCOCC[18F] | Drug uptake (Mus musculus [20]): 10.5 % ID/g; Drug uptake (Muscle tissue [21]): 1.17 % ID/g; Ratio [22]: 7.65; logD [23]: 1.52; Drug uptake (Heart): 2.72 % ID/g; Drug uptake (Brain [24]): 1.37 % ID/g; Drug uptake (Zone of skin [25]): 1.44 % ID/g |
| 6.63 | 6.76 | 5.27 | 2.31 | 5.81 | 6.64 | 1.47 | 0.94 | 2.02 | 2.35 | 1.03 | 5.39 | 9.81 | 5.75 | 7.35 | 12.24 | 6.37 | 16.68 | 1.11 | 1.03 | CCN(CCNC(=O)c1cnc2cc(I)ccc2n1)CCOCCOCCOCCOCCOCCOCCOCC[18F] | Drug uptake (Mus musculus [20]): 5.53 % ID/g; Drug uptake (Muscle tissue [21]): 1.07 % ID/g; Ratio [22]: 2.67; logD [23]: 0.95; Drug uptake (Heart): 1.58 % ID/g; Drug uptake (Brain [24]): 1.72 % ID/g; Drug uptake (Zone of skin [25]): 1.22 % ID/g |
